# According to article PMC5414581 (Neuropharmacology, 2017):
# Substitutions are numbered along the chain they refer to. Entries after “also recorded” stand apart in the source; their conditions may differ. Where a SMILES comes first, the peptide text is derived from it. Where no end group is shown, it is not given here. Me2 = N,N-dimethyl-lysine
# T1: human NPS receptor, 107I variant (human) (UniProt Q6W5P4)
# T1 sequence: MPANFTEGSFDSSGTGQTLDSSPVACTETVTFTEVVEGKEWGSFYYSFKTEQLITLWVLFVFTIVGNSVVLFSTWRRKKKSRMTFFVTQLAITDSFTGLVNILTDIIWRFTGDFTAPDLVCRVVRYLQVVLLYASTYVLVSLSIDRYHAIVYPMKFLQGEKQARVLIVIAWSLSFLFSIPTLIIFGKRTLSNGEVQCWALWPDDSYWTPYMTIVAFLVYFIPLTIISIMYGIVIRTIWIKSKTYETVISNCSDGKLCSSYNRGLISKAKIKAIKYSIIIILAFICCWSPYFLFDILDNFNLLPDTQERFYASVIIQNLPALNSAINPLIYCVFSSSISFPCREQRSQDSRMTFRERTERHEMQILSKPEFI
# T2: hNPSR-107I (Homo sapiens, UniProt Q6W5P4, N107I)
# T2 sequence (Q6W5P4 1-371 N107I): T1 sequence
# T3: hNPSR-107N (Homo sapiens, UniProt Q6W5P4)
# T3 sequence (Q6W5P4 1-371): T1 sequence with I107N
# T4: mNPSR (Mus musculus, UniProt Q8BZP8)
# T4 sequence (Q8BZP8 1-371): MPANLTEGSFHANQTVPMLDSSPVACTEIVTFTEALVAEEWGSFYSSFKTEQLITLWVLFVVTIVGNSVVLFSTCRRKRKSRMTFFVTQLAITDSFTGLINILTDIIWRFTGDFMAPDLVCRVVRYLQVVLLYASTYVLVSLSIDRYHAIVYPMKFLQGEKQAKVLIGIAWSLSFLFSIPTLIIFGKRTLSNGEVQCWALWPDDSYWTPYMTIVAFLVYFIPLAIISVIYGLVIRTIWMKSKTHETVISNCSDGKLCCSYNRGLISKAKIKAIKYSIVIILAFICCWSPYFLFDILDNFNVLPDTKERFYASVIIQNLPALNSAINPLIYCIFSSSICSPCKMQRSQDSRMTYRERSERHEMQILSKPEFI
# T5: mouse NPS receptor (mouse) (UniProt Q8BZP8)
# T5 sequence: T4 sequence (Q8BZP8 1-371)
# T6: human NPS receptor, 107N variant (human) (UniProt Q6W5P4)
# T6 sequence: T1 sequence with I107N
# What was measured:
# [1] = biological target: T1, human NPS receptor, 107I variant (human)
# [2] = test system: mice; assay: Marble Burying; type: in vivo, mouse
# [3] = test system: mice; assay: Locomotor stimulation; type: in vivo, mouse; conditions: RTI-118 50 mg/kg i.p.; compound 4 10 nmole ICV
# Outline: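 Mice were habituated 1 h in a 40 × 40 cm infrared-beam open field in a novel room, during the light phase. Test compound in aCSF/0.1% BSA was given ICV into the lateral ventricle under brief isoflurane. Recording began after ≥5 min recovery. The antagonist was given 50 mg/kg i.p. in saline as pretreatment. Misplaced injections were excluded post-mortem. n = 7–11 per group; one-way ANOVA with Dunnett's test.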
# [4] = test system: mice; assay: Light-Dark Box; type: in vivo, mouse; conditions: 1 nmole ICV, 5–10 minutes before test
# [5] = biological target: T2, hNPSR-107I; conditions: ref Bernier et al., 2006; cited from earlier work
# [6] = test system: mice; assay: Passive Avoidance; type: in vivo, mouse; conditions: ICV 20 minutes after training, tested 48 hours after training; compound 4 0.01-10 nmole, NPS 1 nmole; vs aCSF
# [7] = biological target: T2, hNPSR-107I; assay: cAMP accumulation assay; type: cell-based
# Outline: (§1)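 Cells were harvested with versene and suspended in HBSS, 5 mM HEPES, 0.5 mM IBMX, 0.1% BSA, pH 7.4: hNPSR-107N at 8,000/well, hNPSR-107I at 4,000/well, mNPSR at 20,000/well. Agonist was incubated at room temperature for 30 min (human lines) or 1 h (mNPSR). LANCE Ultra TR-FRET detection ran 1 h in the dark. RFU was interpolated to fmol cAMP from a standard curve, and a three-parameter fit gave EC50.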
# [8] = biological target: T2, hNPSR-107I; assay: Ca+2 mobilization assay, CHO-Gα16 hNPSR-107I cells; type: cell-based
# Outline: (§2)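 FLIPR Calcium 5 dye diluted 1:40 in HBSS, 20 mM HEPES, 2.5 mM probenecid, pH 7.4, loaded 45 min at 37 °C. Cells were plated overnight without selection antibiotics: CHO-Gα16 hNPSR-107I/N at 25,000/well and HEK 293T mNPSR at 35,000/well. Cells were pretreated 15 min at 1% DMSO. Test compound or NPS was added during a 60 s read (ex 485/em 525). Peak RFU was fit to a three-parameter logistic curve to give EC50. Bias was taken as Log(max/EC50), calcium versus cAMP, relative to NPS.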
# [9] = biological target: T3, hNPSR-107N; assay: cAMP accumulation assay; type: cell-based
# Outline: as §1
# [10] = biological target: T4, mNPSR; assay: cAMP accumulation assay; type: cell-based
# Outline: as §1
# [11] = biological target: T4, mNPSR; assay: Ca+2 mobilization assay, HEK 293T mNPSR cells; type: cell-based
# Outline: as §2
# [12] = biological target: T3, hNPSR-107N; assay: Ca+2 mobilization assay, CHO-Gα16 hNPSR-107N cells; type: cell-based; conditions: hNPSR 107N cell line
# Outline: as §2
# [13] = biological target: T5, mouse NPS receptor (mouse)
# [14] = biological target: T6, human NPS receptor, 107N variant (human)
# [15] = hNPSR 107I cell line, fraction of maximal window for response
# [16] = mNPSR cell line, fraction of maximal window for response
molecule,measurement,setting,value
7. SerPheAOCAsn-NH2 (peptide),"EC50 of calcium mobilization, CHO-Gα16 hNPSR-107I cells",[1],436 nM
O=C(NCCN1CCCCC1)N1CCN2C(=O)OC(c3ccccc3)(c3ccccc3)C2C1 (stereo not shown) [RTI-118],block of compound 4 effect on marble burying by pretreatment,[2]; RTI-118 20 mg/kg fifteen minutes before compound 4 0.5 nmole,effects of 4 can be blocked; also recorded: blocked by the pretreatment with RTI-118
same,block of compound 4 induced locomotor effects by pretreatment,[3],induced locomotor effects can be blocked; also recorded: this effect is blocked by pretreatment
"SFRNGVGTGMKKTSFQRAKS [NPS, Neuropeptide S]",number of entries into the light-side,[4],Neither NPS nor 4 significantly increased the number of entries into the light-side; also recorded: significantly more entries than compound 4 treated animals
same,time spent on the light side,[4]; vs aCSF,significantly increased the time spent on the light-side; also recorded: spent significantly more time on the light-side than the compound 4 treated animals
same,selectivity for the hNPSR-107I over the hNPSR-107N (calcium mobilization EC50),[5],5 fold
same,latency to enter the dark compartment,[6],appear to have the same maximal effects; also recorded: significantly increased the latency time
same,cAMP Accumulation Max,[7]; [15],1
same,BIAS (Bias Toward Calcium),"[8]; hNPSR 107I cell line, calcium versus cAMP pathway",1.00
same,Calcium Mobilization Max,[8]; [15],0.96
same,number of marbles buried,"[2]; 1 nmole ICV, twenty minutes before test, vs aCSF (Figure 5A)",NPS and 4 produce similar effects; also recorded: significantly decreased the number of marbles buried
same,cAMP Accumulation Max,"[9]; hNPSR 107N cell line, fraction of maximal window for response",0.97
same,cAMP Accumulation Max,[10]; [16],0.82
same,BIAS (Bias Toward Calcium),"[11]; mNPSR cell line, calcium versus cAMP pathway",1.00
same,Calcium Mobilization Max,[11]; [16],1
same,BIAS (Bias Toward Calcium),[12]; calcium versus cAMP pathway,1.00
same,Calcium Mobilization Max,[12]; fraction of maximal window for response,0.97
"NCCCC[C@H](NC(=O)[C@H](Cc1ccccc1)NC(=O)[C@@H](N)CO)C(=O)N[C@@H](CC(N)=O)C(N)=O [compound 4, SerPheLysAsn-NH2] (H-SFKN-NH2)",EC50,[7],117 ± 22 nM
same,EC50,[8],3.02 ± 0.74 nM
same,EC50,[10],911 ± 86 nM
same,EC50,[11],100 ± 5.3 nM
"SFRNGV-NH2 [compound 1, SerPheArgAsnGlyVal-NH2]",EC50,[7],1.95 ± 0.28 nM
same,cAMP Accumulation EC50,[7]; hNPSR 107I cell line,comparable potency to NPS
same,EC50,[9],427 nM
same,EC50,[10],13.4 ± 4.8 nM
same,EC50,[11],2.03 ± 0.3 nM
SFK(trifluoroacetyl)N-NH2 [6. SerPheLysCOCF3Asn-NH2],"EC50 of calcium mobilization, CHO-Gα16 hNPSR-107I cells",[1],563 nM
SFRNG-NH2 [2. SerPheArgAsnGly-NH2],"EC50 of cAMP accumulation, HEK 293T mNPSR cells",[13],> 10000 nM
same,"EC50 of calcium mobilization, HEK 293T mNPSR cells",[13],1010 nM
same,"EC50 of cAMP accumulation, HEK 293T hNPSR-107I cells",[1],3060 nM
same,"EC50 of cAMP accumulation, HEK 293T hNPSR-107N cells",[14],> 10000 nM
SFRNGV-NH2 [1. SerPheArgAsnGlyVal-NH2],"EC50 of cAMP accumulation, HEK 293T mNPSR cells",[13],13.4 nM
same,"EC50 of calcium mobilization, HEK 293T mNPSR cells",[13],2.03 nM
same,"EC50 of cAMP accumulation, HEK 293T hNPSR-107I cells",[1],1.95 nM
same,"EC50 of cAMP accumulation, HEK 293T hNPSR-107N cells",[14],427 nM
SFKN-NH2 [4. SerPheLysAsn-NH2],"EC50 of cAMP accumulation, HEK 293T mNPSR cells",[13],911 nM
same,"EC50 of calcium mobilization, HEK 293T mNPSR cells",[13],100 nM
same,"EC50 of cAMP accumulation, HEK 293T hNPSR-107I cells",[1],117 nM
same,"EC50 of calcium mobilization, CHO-Gα16 hNPSR-107I cells",[1],3.02 nM
SFRN-NH2 [3. SerPheArgAsn-NH2],"EC50 of cAMP accumulation, HEK 293T mNPSR cells",[13],800 nM
same,"EC50 of calcium mobilization, HEK 293T mNPSR cells",[13],66.6 nM
same,"EC50 of cAMP accumulation, HEK 293T hNPSR-107I cells",[1],129 nM
same,"EC50 of calcium mobilization, CHO-Gα16 hNPSR-107I cells",[1],2.43 nM
same,"EC50 of cAMP accumulation, HEK 293T hNPSR-107N cells",[14],> 10000 nM
same,"EC50 of calcium mobilization, CHO-Gα16 hNPSR-107N cells",[14],998 nM
SFK(Me2)N-NH2 [5. SerPheDimethylLysAsn-NH2],"EC50 of calcium mobilization, CHO-Gα16 hNPSR-107I cells",[1],43.5 nM
SFRNGVGTGMKKTSFQRAKS [Neuropeptide S],"EC50 of cAMP accumulation, HEK 293T mNPSR cells",[13],3.67 nM
same,"EC50 of calcium mobilization, HEK 293T mNPSR cells",[13],5.55 nM
same,"EC50 of cAMP accumulation, HEK 293T hNPSR-107I cells",[1],4.19 nM
same,"EC50 of calcium mobilization, CHO-Gα16 hNPSR-107I cells",[1],0.59 nM
same,"EC50 of cAMP accumulation, HEK 293T hNPSR-107N cells",[14],48.9 nM
same,"EC50 of calcium mobilization, CHO-Gα16 hNPSR-107N cells",[14],2 nM
